From ChEMBL document CHEMBL3112453, “Novel lung adenocarcinoma and nuclear factor-kappa B (NF-κB) inhibitors: synthesis and evaluation of lantadene congeners” (Eur J Med Chem, 2014)

How the values were obtained:
[1] = test system: A549; experiment: Cytotoxicity against human A549 cells after 48 hrs by MTT assay; assay type: functional, cell-based
How it was run: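 A549 cells grown in RPMI with 5% FBS and 1% penicillin-streptomycin. Seeded at 4000 cells/well, attached overnight, then exposed to compound at 0.01–100 µmol for 48 h. MTT added for 4 h, formazan dissolved in DMSO, absorbance read at 570 nm. Mean of at least three independent experiments, each in triplicate.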

[2] = test system: A549; experiment: Cytotoxicity against human A549 cells transfected with NF-kappaB assessed as reduction of cell viability relative to control; assay type: cell-based; design: concentration or dose not given beside the values
[3] = Inhibition of TNF-alpha-induced NF-kappaB (unknown origin) activation transfected in human A549 cells after 7 hrs by bright-glo luciferase reporter gene assay; assay type: cell-based
How it was run: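 A549 cells co-transfected with pNF-κB-Luc and pSV-β-galactosidase (internal control) using lipofectamine. Medium changed at 6 h, cells cultured a further 6 h, then given TNF-α 15 ng/ml and compound together for 7 h. Read-out is Bright-Glo luciferase, corrected for background and viability and expressed relative to TNF-α-only cells. IC50 from a variable-slope sigmoidal fit.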

[4] = Chemical stability in simulated gastric fluid assessed as compound remaining at 5 mg/ml at pH 2 measured at 12 hrs by HPLC analysis; assay type: physicochemical; conditions: read-out: Stability
How it was run: (§1)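 Stability in simulated gastric fluid, HCl buffer pH 2, 37 °C in a water bath. Compound stock is 5 mg/ml in THF, diluted 1:10 into buffer. Samples were taken at 0, 2, 5, 8 and 12 h, diluted with ACN and analysed by HPLC. % remaining = peak area at each time / peak area at 0 min × 100.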

[5] = Metabolic stability in 80% human plasma assessed as compound remaining at 5 mg/ml measured at 15 mins by HPLC analysis; assay type: ADME, cell-free; conditions: read-out: Stability
How it was run: (§2)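 Human plasma at 80%, diluted with isotonic phosphate buffer pH 7.4, 37 °C in a water bath. Compound stock is 5 mg/ml in THF, diluted 1:10 into the plasma. Samples were taken at 0, 15, 30, 60 and 120 min, quenched in ACN, centrifuged 5 min, and the supernatant analysed by HPLC for ester remaining.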

[6] = biological target: T1, Inhibitor of nuclear factor kappa-B kinase subunit beta (Homo sapiens, UniProt O14920); experiment: Inhibition of FLAG-tagged human recombinant IKKbeta phosphorylation expressed in baculovirus infected insect Sf9 cells after 1 hr by luminescence assay
T1 sequence (O14920 whole entry): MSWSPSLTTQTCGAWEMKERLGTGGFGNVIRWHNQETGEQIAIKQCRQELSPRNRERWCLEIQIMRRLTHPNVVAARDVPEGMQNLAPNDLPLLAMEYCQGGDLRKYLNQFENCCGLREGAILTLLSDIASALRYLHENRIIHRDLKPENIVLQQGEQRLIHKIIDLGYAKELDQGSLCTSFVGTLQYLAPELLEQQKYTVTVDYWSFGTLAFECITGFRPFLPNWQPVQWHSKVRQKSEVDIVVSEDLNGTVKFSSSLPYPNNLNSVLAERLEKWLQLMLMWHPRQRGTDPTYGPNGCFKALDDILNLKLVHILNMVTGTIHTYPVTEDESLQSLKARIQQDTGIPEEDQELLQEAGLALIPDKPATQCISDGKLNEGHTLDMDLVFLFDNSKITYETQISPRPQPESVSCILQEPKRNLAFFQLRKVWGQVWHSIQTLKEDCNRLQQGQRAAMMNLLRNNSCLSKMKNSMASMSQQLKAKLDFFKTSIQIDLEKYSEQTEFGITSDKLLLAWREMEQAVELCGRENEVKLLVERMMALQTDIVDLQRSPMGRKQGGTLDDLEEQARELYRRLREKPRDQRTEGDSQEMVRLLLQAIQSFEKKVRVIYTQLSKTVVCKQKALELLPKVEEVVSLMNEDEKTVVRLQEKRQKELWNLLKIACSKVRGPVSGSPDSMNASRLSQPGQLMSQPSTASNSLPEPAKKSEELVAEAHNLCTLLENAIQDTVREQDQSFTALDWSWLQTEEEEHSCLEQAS
How it was run: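 Kinase reaction ran 1 h at room temperature with bacterially expressed GST-IkBα substrate and 500 nmol ATP, in 25 mmol/l HEPES pH 7.5, 10 mmol/l Mg acetate, 1 mmol DTT, 0.01% BSA and 0.01% Tween20. Stopped with equal volume Kinase-Glo, 10 min RT, then luminescence of remaining ATP read.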

[7] = Chemical stability in simulated gastric fluid assessed as compound remaining at 5 mg/ml at pH 2 measured at 5 hrs by HPLC analysis; assay type: physicochemical; conditions: read-out: Stability; how it was run: as §1
[8] = Metabolic stability in 80% human plasma assessed as compound remaining at 5 mg/ml measured at 120 mins by HPLC analysis; assay type: ADME, cell-free; conditions: read-out: Stability; how it was run: as §2
[9] = Metabolic stability in 80% human plasma assessed as compound remaining at 5 mg/ml measured at 30 mins by HPLC analysis; assay type: ADME, cell-free; conditions: read-out: Stability; how it was run: as §2
[10] = Chemical stability in simulated gastric fluid assessed as compound remaining at 5 mg/ml at pH 2 measured at 8 hrs by HPLC analysis; assay type: physicochemical; conditions: read-out: Stability; how it was run: as §1
[11] = Metabolic stability in 80% human plasma assessed as compound remaining at 5 mg/ml measured at 60 mins by HPLC analysis; assay type: ADME, cell-free; conditions: read-out: Stability; how it was run: as §2
[12] = Chemical stability in simulated gastric fluid assessed as compound remaining at 5 mg/ml at pH 2 measured at 2 hrs by HPLC analysis; assay type: physicochemical; conditions: read-out: Stability; how it was run: as §1

## CC1(C)C[C@@H](O)[C@]2(C(=O)O)CC[C@]3(C)C(=CC[C@@H]4[C@@]5(C)CC[C@H](O)C(C)(C)[C@@H]5CC[C@]43C)[C@@H]2C1
[1]
  IC50: > 10 µmol
[2]
  Activity: < 5%
[3]
  IC50: > 10 µmol

## CC(C)=CC(=O)O[C@@H]1CC(C)(C)C[C@H]2C3=CC[C@@H]4[C@@]5(C)CCC(=O)C(C)(C)[C@@H]5CC[C@@]4(C)[C@]3(C)CC[C@@]12C(=O)O
[1]
  IC50: 1.19 µmol
[2]
  Activity: < 5%
[3]
  IC50: 1.56 µmol

## C/C=C(\C)C(=O)O[C@@H]1CC(C)(C)C[C@H]2C3=CC[C@@H]4[C@@]5(C)CC[C@H](OC(C)=O)C(C)(C)[C@@H]5CC[C@@]4(C)[C@]3(C)CC[C@@]12C(=O)O
[1]
  IC50: 5.42 µmol
[2]
  Activity: < 5%
[3]
  IC50: 2.8 µmol

## CC(=O)O[C@H]1CC[C@]2(C)[C@H]3CC=C4[C@@H]5CC(C)(C)C[C@@H](OC(=O)C=C(C)C)[C@]5(C(=O)O)CC[C@@]4(C)[C@]3(C)CC[C@H]2C1(C)C
[1]
  IC50: 4.9 µmol
[2]
  Activity: < 5%
[3]
  IC50: 2.32 µmol

## C/C=C(\C)C(=O)O[C@@H]1CC(C)(C)C[C@H]2C3=CC[C@@H]4[C@@]5(C)CC[C@H](OC(=O)c6ccccc6)C(C)(C)[C@@H]5CC[C@@]4(C)[C@]3(C)CC[C@@]12C(=O)O
[1]
  IC50: 7.36 µmol
[2]
  Activity: < 5%
[3]
  IC50: 5.04 µmol

## CC(C)=CC(=O)O[C@@H]1CC(C)(C)C[C@H]2C3=CC[C@@H]4[C@@]5(C)CC[C@H](OC(=O)c6ccccc6)C(C)(C)[C@@H]5CC[C@@]4(C)[C@]3(C)CC[C@@]12C(=O)O
[1]
  IC50: 7.2 µmol
[2]
  Activity: < 5%
[3]
  IC50: 4.64 µmol

## C/C=C(\C)C(=O)O[C@@H]1CC(C)(C)C[C@H]2C3=CC[C@@H]4[C@@]5(C)CC[C@H](OC(=O)c6ccccc6Cl)C(C)(C)[C@@H]5CC[C@@]4(C)[C@]3(C)CC[C@@]12C(=O)O
[1]
  IC50: 6.8 µmol
[2]
  Activity: < 5%
[3]
  IC50: 4.18 µmol

## CC(C)=CC(=O)O[C@@H]1CC(C)(C)C[C@H]2C3=CC[C@@H]4[C@@]5(C)CC[C@H](OC(=O)c6ccccc6Cl)C(C)(C)[C@@H]5CC[C@@]4(C)[C@]3(C)CC[C@@]12C(=O)O
[1]
  IC50: 6.52 µmol
[2]
  Activity: < 5%
[3]
  IC50: 3.7 µmol

## C/C=C(\C)C(=O)O[C@@H]1CC(C)(C)C[C@H]2C3=CC[C@@H]4[C@@]5(C)CC[C@H](OC(=O)/C=C/c6ccccc6)C(C)(C)[C@@H]5CC[C@@]4(C)[C@]3(C)CC[C@@]12C(=O)O
[4]
  remaining at 12 h, 5 mg/ml: 76.6%
[1]
  IC50: 0.12 µmol
[2]
  Activity: < 5%
[3]
  IC50: 0.56 µmol
[5]
  remaining at 0.25 h, 5 mg/ml: 74.2%
[6]
  IC50: 1.2 µmol
[7]
  remaining at 5 h, 5 mg/ml: 90.7%
[8]
  remaining at 2 h, 5 mg/ml: 36.8%
[9]
  remaining at 0.5 h, 5 mg/ml: 54.7%
[10]
  remaining at 8 h, 5 mg/ml: 84.7%
[11]
  remaining at 1 h, 5 mg/ml: 46.8%
[12]
  remaining at 2 h, 5 mg/ml: 96.4%

## CC(C)=CC(=O)O[C@@H]1CC(C)(C)C[C@H]2C3=CC[C@@H]4[C@@]5(C)CC[C@H](OC(=O)/C=C/c6ccccc6)C(C)(C)[C@@H]5CC[C@@]4(C)[C@]3(C)CC[C@@]12C(=O)O
[4]
  remaining at 12 h, 5 mg/ml: 81%
[1]
  IC50: 0.08 µmol
[2]
  Activity: < 5%
[3]
  IC50: 0.42 µmol
[5]
  remaining at 0.25 h, 5 mg/ml: 74.7%
[6]
  IC50: 0.94 µmol
[7]
  remaining at 5 h, 5 mg/ml: 92.5%
[8]
  remaining at 2 h, 5 mg/ml: 39.2%
[9]
  remaining at 0.5 h, 5 mg/ml: 55.5%
[10]
  remaining at 8 h, 5 mg/ml: 87.6%
[11]
  remaining at 1 h, 5 mg/ml: 48.1%
[12]
  remaining at 2 h, 5 mg/ml: 97.2%

## CC1(C)C[C@@H](OC(=O)c2ccccc2Cl)[C@]2(C(=O)O)CC[C@]3(C)C(=CC[C@@H]4[C@@]5(C)CCC(=O)C(C)(C)[C@@H]5CC[C@]43C)[C@@H]2C1
[1]
  IC50: > 10 µmol
[2]
  Activity: < 5%
[3]
  IC50: > 10 µmol

## CC1(C)C[C@@H](OC(=O)/C=C/c2ccccc2)[C@]2(C(=O)O)CC[C@]3(C)C(=CC[C@@H]4[C@@]5(C)CCC(=O)C(C)(C)[C@@H]5CC[C@]43C)[C@@H]2C1
[1]
  IC50: 3.64 µmol
[2]
  Activity: < 5%
[3]
  IC50: 2.42 µmol

## CC(=O)O[C@H]1CC[C@]2(C)[C@H]3CC=C4[C@@H]5CC(C)(C)C[C@@H](OC(C)=O)[C@]5(C(=O)O)CC[C@@]4(C)[C@]3(C)CC[C@H]2C1(C)C
[1]
  IC50: > 10 µmol
[2]
  Activity: < 5%
[3]
  IC50: > 10 µmol

## COC(=O)[C@@]12CC[C@]3(C)C(=CC[C@@H]4[C@@]5(C)CC[C@H](O)C(C)(C)[C@@H]5CC[C@]43C)[C@@H]1CC(C)(C)C[C@H]2O
[1]
  IC50: > 10 µmol
[2]
  Activity: < 5%
[3]
  IC50: > 10 µmol

## C/C=C(\C)C(=O)O[C@@H]1CC(C)(C)C[C@H]2C3=CC[C@@H]4[C@@]5(C)CC/C(=N\O)C(C)(C)[C@@H]5CC[C@@]4(C)[C@]3(C)CC[C@@]12C(=O)O
[1]
  IC50: > 10 µmol
[2]
  Activity: < 5%
[3]
  IC50: > 10 µmol

## CC(C)=CC(=O)O[C@@H]1CC(C)(C)C[C@H]2C3=CC[C@@H]4[C@@]5(C)CC/C(=N\O)C(C)(C)[C@@H]5CC[C@@]4(C)[C@]3(C)CC[C@@]12C(=O)O
[1]
  IC50: > 10 µmol
[2]
  Activity: < 5%
[3]
  IC50: > 10 µmol

## COC(=O)[C@@]12CC[C@]3(C)C(=CC[C@@H]4[C@@]5(C)CCC(=O)C(C)(C)[C@@H]5CC[C@]43C)[C@@H]1CC(C)(C)C[C@H]2O
[1]
  IC50: > 10 µmol
[2]
  Activity: < 5%
[3]
  IC50: > 10 µmol

## CC1(C)C[C@@H](O)[C@]2(C(=O)O)CC[C@]3(C)C(=CC[C@@H]4[C@@]5(C)CCC(=O)C(C)(C)[C@@H]5CC[C@]43C)[C@@H]2C1
[1]
  IC50: > 10 µmol
[2]
  Activity: < 5%
[3]
  IC50: 6.42 µmol

## CC1(C)C[C@@H](OC(=O)c2ccccc2)[C@]2(C(=O)O)CC[C@]3(C)C(=CC[C@@H]4[C@@]5(C)CCC(=O)C(C)(C)[C@@H]5CC[C@]43C)[C@@H]2C1
[1]
  IC50: > 10 µmol
[2]
  Activity: < 5%
[3]
  IC50: > 10 µmol

## C/C=C(/C)C(=O)O[C@@H]1CC(C)(C)C[C@H]2C3=CC[C@@H]4[C@@]5(C)CCC(=O)C(C)(C)[C@@H]5CC[C@@]4(C)[C@]3(C)CC[C@@]12C(=O)O [LANTADENE A]
[1]
  IC50: 2.84 µmol
[2]
  Activity: < 5%
[3]
  IC50: 1.06 µmol

## C/C=C(/C)C(=O)O[C@@H]1CC(C)(C)C[C@H]2C3=CC[C@@H]4[C@@]5(C)CC[C@H](O)C(C)(C)[C@@H]5CC[C@@]4(C)[C@]3(C)CC[C@@]12C(=O)O [Reduced Lantadene A]
[1]
  IC50: 0.79 µmol
[2]
  Activity: < 5%
[3]
  IC50: 0.98 µmol
[6]
  IC50: 2.62 µmol

## CC(C)=CC(=O)O[C@@H]1CC(C)(C)C[C@H]2C3=CC[C@@H]4[C@@]5(C)CC[C@H](O)C(C)(C)[C@@H]5CC[C@@]4(C)[C@]3(C)CC[C@@]12C(=O)O [Reduced Lantadene B]
[1]
  IC50: 0.43 µmol
[2]
  Activity: < 5%
[3]
  IC50: 1.02 µmol
[6]
  IC50: 4.24 µmol
